Activity calls are given as the source filed them. The rule behind the calls is not given here.
Legend:
Lactoylglutathione lyase [1] = biological target: T1, Lactoylglutathione lyase (Homo sapiens, UniProt Q04760); experiment: Inhibition recombinant human N-terminal 6His-tagged GLO1 (2 to 184 residues) expressed in Escherichia coli using MG as substrate preincubated for 15 to 20 mins followed by substrate addition and measured every 1 min for 8 mins
Outline: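 Recombinant human GLO1, 40 ng per well, preincubated 15–20 min with inhibitor in 100 mM sodium phosphate pH 7.0. Substrate was GSH + MG hemithioacetal, premixed 20 min at room temperature; DMSO ≤5% final. Absorbance at 240 nm read every 1 min for 8 min. Rates compared with no-inhibitor controls after background subtraction. Chugai-1 as reference.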
Target sequence in this assay (Q04760 whole entry, the tested form may be a part): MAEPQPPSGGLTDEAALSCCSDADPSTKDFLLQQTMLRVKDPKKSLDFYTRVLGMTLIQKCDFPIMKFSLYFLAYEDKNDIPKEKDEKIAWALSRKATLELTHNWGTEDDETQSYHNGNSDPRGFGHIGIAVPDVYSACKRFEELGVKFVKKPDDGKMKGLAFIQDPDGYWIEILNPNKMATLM

[2] = Toxicity in FVB/NJ mouse at =>50 mg/kg, ip; assay type: organism-based; details: in vivo
Outline: (§1)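 Toxicity in mice judged by observation after i.p. dosing.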

[3] = Drug uptake in FVB/NJ mouse brain at 12.5 mg/kg, ip measured after 120 mins post dose by LC-MS/MS analysis; assay type: ADME, organism-based; details: read-out: Drug uptake
Outline: (§2)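 Single i.p. dose, then brain sampled at 30, 60, 120 or 240 min, n = 3 per time point. Mice anesthetized with isoflurane and perfused with PBS through the left ventricle. Brains minced, extracted with acetonitrile, bead-homogenized, centrifuged and filtered. LC-MS/MS against an 11-point calibration (5–5000 ng/mL) spiked into blank brain. Median reported as ng/mg wet brain.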

[4] = Drug uptake in FVB/NJ mouse brain at 12.5 mg/kg, ip measured after 60 mins post dose by LC-MS/MS analysis; assay type: ADME, organism-based; details: read-out: Drug uptake; outline: as §2
[5] = Drug uptake in FVB/NJ mouse brain at 25 mg/kg, ip measured after 30 mins post dose by LC-MS/MS analysis; assay type: ADME, organism-based; details: read-out: Drug uptake; outline: as §2
[6] = Drug uptake in FVB/NJ mouse brain at 12.5 mg/kg, ip measured after 30 mins post dose by LC-MS/MS analysis; assay type: ADME, organism-based; details: read-out: Drug uptake; outline: as §2
Mus musculus [7] = experiment: In-vivo inhibition of GLO1 in FVB/NJ mouse assessed as increase in methylglyoxal accumulation at 12.5 mg/kg, ip measured at 240 mins post dose by LC-MS/MS analysis relative to control; assay type: functional; details: in the assay text read “25 mg/kg” for “12.5 mg/kg”
Outline: (§3)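 Brain MG measured 30–240 min after i.p. dosing and compared with vehicle-treated mice. Brains taken after PBS perfusion under isoflurane, then acetonitrile extraction, homogenization, centrifugation and filtration. LC-MS/MS quantified against an 11-point calibration (5–5000 ng/mL) in blank brain matrix. Expressed per mg brain tissue.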

[8] = Drug uptake in FVB/NJ mouse brain at 25 mg/kg, ip measured after 60 mins post dose by LC-MS/MS analysis; assay type: ADME, organism-based; details: read-out: Drug uptake; outline: as §2
[9] = Toxicity in FVB/NJ mouse up to 100 mg/kg, ip; assay type: organism-based; details: in vivo; outline: as §1
Mus musculus [10] = experiment: Antidepressant-like activity in FVB/NJ mouse assessed as reduction in immobility at 12.5 mg/kg, ip measured after 120 mins by forced swim test; assay type: functional, organism-based
Outline: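 Mice 108–148 days old, 12 h light–dark cycle, tested in the light phase. Each mouse got vehicle (8% DMSO, 18% Tween, […]) on one day and drug on the other, i.p., counterbalanced, about 3 weeks apart. FST run 2 h post-injection: 6 min in a bucket filled 48 cm with 23–25 water. Immobility time analysed by ANOVA with sex and test order as factors.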

[11] = Drug uptake in FVB/NJ mouse brain at 25 mg/kg, ip measured after 240 mins post dose by LC-MS/MS analysis; assay type: ADME, organism-based; details: read-out: Drug uptake; outline: as §2
Mus musculus [12] = experiment: In-vivo inhibition of GLO1 in FVB/NJ mouse assessed as increase in methylglyoxal accumulation at 12.5 mg/kg, ip measured at 30 mins post dose by LC-MS/MS analysis relative to control; assay type: functional; outline: as §3
[13] = Drug uptake in FVB/NJ mouse brain at 12.5 mg/kg, ip measured after 240 mins post dose by LC-MS/MS analysis; assay type: ADME, organism-based; details: read-out: Drug uptake; outline: as §2
[14] = Drug uptake in FVB/NJ mouse brain at 25 mg/kg, ip measured after 120 mins post dose by LC-MS/MS analysis; assay type: ADME, organism-based; details: read-out: Drug uptake; outline: as §2
Lactoylglutathione lyase [15] = biological target: T1, Lactoylglutathione lyase; experiment: Inhibition of human GLO1
Target sequence in this assay (Q04760 whole entry, the tested form may be a part): as above

Lactoylglutathione lyase [16] = biological target: T1, Lactoylglutathione lyase; experiment: Inhibition recombinant human N-terminal 6His-tagged GLO1 (2 to 184 residues) expressed in Escherichia coli at 50 uM using MG as substrate preincubated for 15 to 20 mins followed by substrate addition and measured every 1 min for 8 mins
Target sequence in this assay (Q04760 2-184 limits assumed): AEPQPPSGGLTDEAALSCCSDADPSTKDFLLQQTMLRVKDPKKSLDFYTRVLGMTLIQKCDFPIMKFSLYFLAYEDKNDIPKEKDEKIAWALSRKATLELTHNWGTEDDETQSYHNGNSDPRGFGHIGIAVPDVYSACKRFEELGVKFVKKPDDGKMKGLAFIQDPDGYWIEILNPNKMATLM

Row | IC50 (Lactoylglutathione lyase [1]) | SMILES | other results
1 | > 200 µM | CS(=O)(=O)Nc1cccc2ccncc12 | –
2 | 8.5 µM | O=S(=O)(Nc1cccc2cccnc12)c1ccccc1 | –
3 | 43 µM | Cc1ccc2cccc(NS(C)(=O)=O)c2n1 | –
4 | 7.3 µM | N#Cc1cccc(S(=O)(=O)Nc2cccc3cccnc23)c1 | –
5 | 6.1 µM | O=S(=O)(Nc1cccc2cccnc12)c1ccc2c(c1)OCO2 | –
6 | 0.37 µM | O=S(=O)(Nc1ccc(-c2cccc(Cl)c2)c2cccnc12)c1ccccn1 | –
7 | 0.79 µM | O=S(=O)(Nc1ccc(CCc2ccccc2)c2cccnc12)c1ccccn1 | –
8 | 13.9 µM | CS(=O)(=O)Nc1ccc(-c2ccc(F)c(F)c2)c2cccnc12 | –
9 | 6.6 µM | O=C1Cc2cc(S(=O)(=O)Nc3cccc4cccnc34)ccc2N1 | –
10 | > 200 µM | CNS(=O)(=O)c1cccc2cccnc12 | –
11 | > 20 µM | N#Cc1ccccc1S(=O)(=O)Nc1cccc2cccnc12 | –
12 | > 100 µM | CS(=O)(=O)Nc1ccc(N2CCCCC2)c2cccnc12 | –
13 | > 20 µM | O=S(=O)(Nc1cccc2cccnc12)C1CC1 | –
14 | 0.5 µM | O=S(=O)(Nc1ccc(-c2ccccc2)c2cccnc12)c1ccccn1 | –
15 | 3.9 µM | O=S(=O)(Nc1cccc2cccnc12)c1ccc2ncsc2c1 | –
16 | 11.5 µM | CS(=O)(=O)Nc1ccc(-c2ccccc2)c2cccnc12 | –
17 | > 20 µM | CCCCS(=O)(=O)Nc1cccc2cccnc12 | –
18 | 0.48 µM | O=S(=O)(Nc1ccc(-c2ccc(Cl)cc2)c2cccnc12)c1ccccn1 | Activity [2]: Toxic
19 | 3.9 µM | CSc1nc2ccc(S(=O)(=O)Nc3cccc4cccnc34)cc2s1 | –
20 | > 200 µM | CS(=O)(=O)Oc1cccc2cccnc12 | –

Row | IC50 (Lactoylglutathione lyase [1]) | SMILES | other results
21 | > 20 µM | O=S(=O)(Nc1cccc2cccnc12)C1CCCCC1 | –
22 | 0.54 µM | O=S(=O)(Nc1ccc(-c2ccc(Cl)c(Cl)c2)c2cccnc12)c1ccccn1 | –
23 | 0.46 to 0.463 µM | COc1cc(CCc2cc(NS(=O)(=O)c3ccccn3)c3ncccc3c2)cc(OC)c1 | concentration at 2 h [3]: 6000 ng/g; concentration at 1 h [4]: 14400 ng/g; concentration at 0.5 h [5]: 400 ng/g; concentration at 0.5 h [6]: 2100 ng/g; fold change (FC) (Mus musculus [7]): 13; concentration at 1 h [8]: 6700 ng/g; Activity [9]: Non-Toxic; Activity (Mus musculus [10]): Active; concentration at 4 h [11]: 8300 ng/g; fold change (FC) (Mus musculus [12]): 11; concentration at 4 h [13]: 2200 ng/g; concentration at 2 h [14]: 18900 ng/g
24 | 3.6 µM | O=S(=O)(Nc1cccc2cccnc12)c1ccc2ccccc2c1 | –
25 | 0.64 µM | COc1ccc(-c2ccc(NS(=O)(=O)c3ccccn3)c3ncccc23)cc1 | –
26 | 7.6 µM | O=S(=O)(Cc1ccccc1)Nc1cccc2cccnc12 | –
27 | 4.6 µM | O=S(=O)(CCCc1ccccc1)Nc1cccc2cccnc12 | –
28 | 1.19 µM | COc1cc(OC)cc(-c2ccc(NS(=O)(=O)c3ccccn3)c3ncccc23)c1 | –
29 | 5.5 µM | Cn1cnc(S(=O)(=O)Nc2cccc3cccnc23)c1 | –
30 | 5.7 µM | O=S(=O)(Nc1cccc2cccnc12)c1ccc(F)c(F)c1 | –
31 | – | COC(=O)c1c(C)cc(Oc2cc(C)cc(O)c2O)cc1O | Ki (Lactoylglutathione lyase [15]): 0.23 µM
32 | 4.2 µM | CC(C)(C)c1ccc(S(=O)(=O)Nc2cccc3cccnc23)cc1 | –
33 | 0.72 µM | O=S(=O)(Nc1ccc(-c2ccc(F)cc2)c2cccnc12)c1ccccn1 | –
34 | 7.5 µM | O=S(=O)(Nc1cccc2cccnc12)c1ccc(F)cc1 | –
35 | > 20 µM | CS(=O)(=O)Nc1ccc(-c2ccncc2)c2cccnc12 | –
36 | 11.9 µM | CS(=O)(=O)Nc1ccc(-c2ccco2)c2cccnc12 | –
37 | 7 µM | COc1ccc(S(=O)(=O)Nc2cccc3cccnc23)cc1 | –
38 | 11.2 µM | O=S(=O)(Nc1cccc2cccnc12)c1cccnc1 | –
39 | 6.6 µM | N#Cc1ccc(S(=O)(=O)Nc2cccc3cccnc23)cc1 | –
40 | 1.3 µM | O=S(=O)(Nc1cccc2cccnc12)c1ccccn1 | –

Row | IC50 (Lactoylglutathione lyase [1]) | SMILES | other results
41 | > 100 µM | CS(=O)(=O)Nc1ccc(N2CCOCC2)c2cccnc12 | –
42 | 6.9 µM | COc1cccc(S(=O)(=O)Nc2cccc3cccnc23)c1 | –
43 | 0.59 µM | COc1ccc(-c2ccc(NS(=O)(=O)c3ccccn3)c3ncccc23)cc1Cl | –
44 | 8.7 µM | O=S(=O)(CCc1ccccc1)Nc1cccc2cccnc12 | –
45 | 1.21 µM | O=S(=O)(Nc1cc(CCc2ccccc2)cc2cccnc12)c1ccccn1 | –
46 | > 200 µM | CS(=O)(=O)Nc1cccc2ncccc12 | –
47 | > 20 µM | CC(C)S(=O)(=O)Nc1cccc2cccnc12 | –
48 | 15.4 µM | CS(=O)(=O)Nc1ccc(-c2cccs2)c2cccnc12 | –
49 | 1.32 µM | O=S(=O)(Nc1cc(CCc2ccc(F)cc2)cc2cccnc12)c1ccccn1 | –
50 | 1.04 µM | COc1cccc(-c2ccc(NS(=O)(=O)c3ccccn3)c3ncccc23)c1 | –
51 | 0.79 µM | O=S(=O)(Nc1ccc(CCc2ccc(F)cc2)c2cccnc12)c1ccccn1 | –
52 | 6.2 µM | CS(=O)(=O)Nc1ccc(-c2ccc(Cl)cc2)c2cccnc12 | –
53 | > 200 µM | CC(=O)Nc1cccc2cccnc12 | –
54 | 18.5 µM | CS(=O)(=O)Nc1cccc2cccnc12 | inhibition (Lactoylglutathione lyase [16]): > 50%
55 | 11.2 µM | CS(=O)(=O)Nc1ccc(-c2ccc3c(c2)OCO3)c2cccnc12 | –
56 | > 20 µM | COc1ccccc1S(=O)(=O)Nc1cccc2cccnc12 | –
57 | > 20 µM | Cn1cc(S(=O)(=O)Nc2cccc3cccnc23)cn1 | –
58 | 4.9 µM | O=S(=O)(Nc1cccc2cccnc12)c1cccs1 | –
59 | > 20 µM | CS(=O)(=O)Nc1ccc(-c2cncnc2)c2cccnc12 | –
60 | 14.5 µM | Cc1ccc2cccc(NS(=O)(=O)c3ccccc3)c2n1 | –

Reference: ChEMBL document CHEMBL4368911, “Metal-Binding Pharmacophore Library Yields the Discovery of a Glyoxalase 1 Inhibitor” (J Med Chem, 2019)
